PMC6438848 (Saudi Pharmaceutical Journal : SPJ, 2018)

Legend:
[1] = system: Hep-G2 cells (human hepatocellular carcinoma); experiment: In vitro antiproliferative assay; format: cell-based; conditions: for IC50: Homo sapiens, HepG2, 72 h, read-out: IC50 ± SD
[2] = system: JURKAT cells (human leukemic T-cell lymphoblast); experiment: In vitro antiproliferative assay; format: cell-based; conditions: for IC50: Homo sapiens, Jurkat, 72 h, read-out: IC50 ± SD
[3] = system: MCF-7 cells (human breast carcinoma); experiment: In vitro antiproliferative assay; format: cell-based; conditions: for IC50: Homo sapiens, MCF7, 72 h, read-out: IC50 ± SD
[4] = system: HT-29 cells (human colon adenocarcinoma); experiment: In vitro antiproliferative assay; format: cell-based; conditions: for IC50: Homo sapiens, HT-29, 72 h, read-out: IC50 ± SD
[5] = system: HeLa cells (human cervical carcinoma); experiment: In vitro antiproliferative assay; format: cell-based; conditions: for IC50: Homo sapiens, 72 h, read-out: IC50 ± SD
[6] = Determination of lipophilicity by RP UPLC; format: physicochemical; conditions: for -S (slope of the regression curve): log k = log kw + SΦ; for log kw (capacity factor of the analyte in pure water): Kinetex C18, methanol 0.65-0.95 v/v, 25 °C
In short: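 Kinetex C18 column (150 × 4.6 mm, 2.6 µm) on a UPLC with UV detection at 254 nm. Test compound was dissolved in methanol at 10 µg/ml. Isocratic methanol fractions ran at 0.5 ml/min and 25 °C. Dead time was taken from uracil. log k was regressed linearly on methanol fraction Φ (Soczewiński–Wachtmeister), giving log kw as the intercept and S as the slope.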

[7] = system: MCF-10A normal human mammary gland epithelial cells; experiment: cells; format: cell-based; conditions: for IC50: Homo sapiens, MCF-10A, 72 h, read-out: IC50 ± SD; for cytotoxic activity against MCF-10A, times lower than against cancer cell lines: MCF-10A vs MCF-7, JURKAT, HT-29, Hep-G2, HeLa, Du-145, DAUDI; for cytotoxic activity against MCF-10A, times lower than against cancer cells: MCF-10A vs MV4-11 (cancer cell lines)
[8] = system: Du-145 cells (human prostate carcinoma); experiment: In vitro antiproliferative assay; format: cell-based; conditions: for IC50: Homo sapiens, DU-145, 72 h, read-out: IC50 ± SD
[9] = system: MV-4-11 cells (biphenotypic B myelomonocytic leukemia); experiment: In vitro antiproliferative assay; format: cell-based, human; conditions: for IC50: Homo sapiens, MV4-11, 72 h, read-out: IC50 ± SD
[10] = system: DAUDI cells (Burkitt lymphoma); experiment: In vitro antiproliferative assay; format: cell-based, human; conditions: for IC50: Homo sapiens, Daudi, 72 h, read-out: IC50 ± SD
[11] = system: human cancer cell lines (MV-4-11, MCF-7, JURKAT, HT-29, Hep-G2, HeLa, Du-145, DAUDI); experiment: In vitro antiproliferative assay, summary over several cancer cell lines; format: cell-based; conditions: read-out: IC50 values in relation to other cell lines

Compound | IC50 [1] | IC50 [2] | IC50 [3] | IC50 [4] | IC50 [5] | Φ0 lipophilicity parameter (−log kw/S) [6] | -S (slope of the regression curve) [6] | IC50 [7] | IC50 [8] | IC50 [9] | IC50 [10] | IC50 [11] | cytotoxic activity against MCF-10A, times lower than against cancer cell lines [7] | cytotoxic activity against MCF-10A, times lower than against cancer cells [7] | log kw (capacity factor of the analyte in pure water) [6] | other results
CC(=O)c1ccc([N+]2=NN(CCCl)CC2)cc1.[Cl-] [2a, 3-(4-Acetylphenyl)-1-(2-chloroethyl)-4,5-dihydro-1H-1,2,3-triazol-3-ium chloride] | 38.5 ± 12.3 µg/mL | 66.2 ± 13.4 µg/mL | 45.1 ± 1.65 µg/mL | 49.3 ± 17.4 µg/mL | 39.4 ± 9.77 µg/mL | 1.958 | 0.755 | 80 ± 8.43 µg/mL | 89 ± 9.31 µg/mL | 13.4 ± 5.94 µg/mL | – | – | – | – | – | –
Cc1ccc([N+]2=NN(CCCl)CC2)cc1.[Cl-] [2c, 1-(2-Chloroethyl)-3-p-tolyl-4,5-dihydro-1H-1,2,3-triazol-3-ium chloride] | 23.8 ± 5.36 µg/mL | 13.1 ± 0.503 µg/mL | 19.8 ± 3.02 µg/mL | 16.2 ± 7.37 µg/mL | 18.1 ± 7.04 µg/mL | 1.338 | 2.000 | 61.6 ± 13.1 µg/mL | 36.4 ± 5.29 µg/mL | 5.42 ± 2.52 µg/mL | 4.91 ± 1.53 µg/mL | 12.5 to 36.4 µg/mL | 1–5 times | 6–11 times | – | –
O=[N+]([O-])c1ccc([N+]2=NN(CCCl)CC2)cc1.[Cl-] [2g, 1-(2-Chloroethyl)-3-(4-nitrophenyl)-4,5-dihydro-1H-1,2,3-triazol-3-ium chloride] | 32.1 ± 1.4 µg/mL | 49.1 ± 14.1 µg/mL | 23.9 ± 7.48 µg/mL | 47.6 ± 3.42 µg/mL | 29 ± 5.35 µg/mL | 2.532 | 0.594 | 36.6 ± 9.52 µg/mL | 34.1 ± 1.35 µg/mL | 14.1 ± 7.75 µg/mL | – | – | – | – | – | –
FC(F)(F)c1cccc([N+]2=NN(CCCl)CC2)c1.[Cl-] [2d, 1-(2-Chloroethyl)-3-(3-(trifluoromethyl)phenyl)-4,5-dihydro-1H-1,2,3-triazol-3-ium chloride] | 14.9 ± 1.08 µg/mL | 24.3 ± 1.22 µg/mL | 16.5 ± 4.14 µg/mL | 31.7 ± 5.45 µg/mL | 22.7 ± 2.98 µg/mL | 1.204 | 2.802 | 32.6 ± 2.79 µg/mL | 30.9 ± 3.15 µg/mL | 5.59 ± 3.03 µg/mL | 17.6 ± 2.29 µg/mL | 12.5 to 36.4 µg/mL | 1–5 times | 6–11 times | −3.373 | –
ClCCN1CC[N+](c2ccccc2)=N1.[Cl-] [2b, 1-(2-Chloroethyl)-3-phenyl-4,5-dihydro-1H-1,2,3-triazol-3-ium chloride] | 37.9 ± 17.1 µg/mL | 68.5 ± 6.36 µg/mL | 50.4 ± 8.08 µg/mL | 48.9 ± 18.7 µg/mL | 39.4 ± 11.5 µg/mL | 1.519 | 1.318 | – | – | 44.6 ± 4.37 µg/mL | 40.2 ± 4.29 µg/mL | – | – | – | −2.002 | –
Fc1ccc([N+]2=NN(CCCl)CC2)cc1.[Cl-] [2i, 1-(2-Chloroethyl)-3-(4-fluorophenyl)-4,5-dihydro-1H-1,2,3-triazol-3-ium chloride] | 70.2 ± 13.9 µg/mL | – | 61.4 ± 21.8 µg/mL | – | 51.3 ± 14.7 µg/mL | 1.824 | 1.027 | – | – | 51.4 ± 11.9 µg/mL | 75.6 ± 17.8 µg/mL | – | – | – | −1.873 | –
CCOC(=O)c1ccc([N+]2=NN(CCCl)CC2)cc1.[Cl-] [2f, 1-(2-Chloroethyl)-3-(4-(ethoxycarbonyl)phenyl)-4,5-dihydro-1H-1,2,3-triazol-3-ium chloride] | 27.8 ± 10.1 µg/mL | 36 ± 7.11 µg/mL | 20.9 ± 2.19 µg/mL | 5.59 ± 0.632 µg/mL | 23.5 ± 3.32 µg/mL | 1.301 | 2.259 | 42 ± 17.3 µg/mL | 22.8 ± 10.1 µg/mL | 6.16 ± 1.76 µg/mL | 61.9 ± 24.8 µg/mL | – | – | 6–11 times | – | –
N.N.[Cl][Pt][Cl] [cis-platin, reference compound] | – | – | – | – | – | – | – | – | – | – | – | – | – | – | – | IC50 ± SD ([10]; DAUDI, 72 h exposure, MTT): 1.07 ± 0.208 µg/mL; IC50 ± SD ([1]; Hep-G2, 72 h exposure, SRB): 0.68 ± 0.147 µg/mL; IC50 ± SD ([2]; JURKAT, 72 h exposure, MTT): 0.24 ± 0.056 µg/mL; IC50 ± SD ([3]; MCF-7, 72 h exposure, SRB): 1.73 ± 0.443 µg/mL; IC50 ± SD ([4]; HT-29, 72 h exposure, SRB): 3.63 ± 0.715 µg/mL; IC50 ± SD ([5]; 72 h exposure, SRB): 0.37 ± 0.137 µg/mL; IC50 ± SD ([7]; MCF-10A normal cells, 72 h exposure, SRB): 4.65 ± 1.171 µg/mL; IC50 ± SD ([8]; Du-145, 72 h exposure, SRB): 0.59 ± 0.086 µg/mL; IC50 ± SD ([9]; MV-4-11, 72 h exposure, MTT): 0.76 ± 0.184 µg/mL
ClCCN1CC[N+](c2ccc(Cl)cc2)=N1.[Cl-] [2e, 1-(2-Chloroethyl)-3-(4-chlorophenyl)-4,5-dihydro-1H-1,2,3-triazol-3-ium chloride] | 14.9 ± 4.66 µg/mL | 13.6 ± 3 µg/mL | 15.1 ± 2.77 µg/mL | 31.9 ± 8.14 µg/mL | 12.5 ± 2.23 µg/mL | 1.196 | 2.928 | 49.3 ± 15.5 µg/mL | 30.1 ± 10.2 µg/mL | 7.69 ± 3.17 µg/mL | 13.6 ± 3.66 µg/mL | 12.5 to 36.4 µg/mL | 1–5 times | 6–11 times | −3.503 | –
